According to ChEMBL document CHEMBL1156535, “Thiocarbamates as non-nucleoside HIV-1 reverse transcriptase inhibitors. Part 1: Parallel synthesis, molecular modelling and structure-activity relationship studies on O-[2-(hetero)arylethyl]-N-phenylthiocarbamates” (Bioorg Med Chem, 2008):
One block for each compound: values may come before it. Calls of active or inactive are those of the source. The rule behind the calls is not given here.

What was measured:
[1] = Cytotoxicity against human MT4 cells by MTT assay; assay type: cell-based
Procedure, shortened: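 Mock-infected MT-4 cells; viability by MTT method; CC50 taken as concentration reducing viability by 50%. Mean of three separate experiments, variation among triplicates under 10%.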

[2] = test system: Human immunodeficiency virus 1; experiment: Antiretroviral activity against HIV1 in human MT4 cells assessed as reduction in virus-induced cytopathogenicity by MTT assay; assay type: functional, organism-based; conditions: Human immunodeficiency virus 1, MT4
Procedure, shortened: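 MT-4 cells infected with HIV-1; MTT read-out of viability; EC50 taken as concentration giving 50% protection from virus-induced cytopathogenicity. Mean of three separate experiments, variation among triplicates under 10%.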

[3] = Selectivity index, ratio of CC50 for human MT4 cells to EC50 for HIV1; assay type: toxicity, cell-based; conditions: read-out: Ratio CC50/EC50
[4] = test system: HIV-1 Y181C mutant (Human immunodeficiency virus 1); experiment: Antiviral activity against HIV1 with reverse transcriptase Y181C mutation in human MT4 cells assessed as reduction of virus-induced cytopathogenicity by MTT assay; conditions: Human immunodeficiency virus 1, MT4
[5] = test system: HIV-1 K103N/Y181C mutant (Human immunodeficiency virus 1); experiment: Antiviral activity against HIV1 with reverse transcriptase K103N/Y181C mutation in human MT4 cells assessed as reduction of virus-induced cytopathogenicity by MTT assay; conditions: for EC50: Human immunodeficiency virus 1, MT4
[6] = test system: Human immunodeficiency virus 1; experiment: Antiviral activity against HIV1 in human C8166 cells assessed as reduction of p24 antigen level; assay type: functional, organism-based; conditions: Human immunodeficiency virus 1, C8166
Procedure, shortened: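 C8166 cultures infected with HIV-1; p24 antigen levels measured; EC90 taken as dose lowering p24 by 90%.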

SMILES: Fc1ccc(NC(=S)OCCc2ccccn2)cc1
CC50 [1]: > 100 µM
EC50 [2]: 1.2 µM
selectivity ratio [3]: > 83

SMILES: FC(F)(F)c1cc(NC(=S)OCCc2ccccn2)ccc1Cl
CC50 [1]: 42 µM
EC50 [2]: 5.5 µM
selectivity ratio [3]: 7.6

SMILES: CC(=O)c1ccc(NC(=S)OCCc2ccccn2)cc1
CC50 [1]: ≥ 100 µM
EC50 [2]: > 100 µM

SMILES: S=C(Nc1ccccc1)OCCc1ccccn1
CC50 [1]: > 100 µM
EC50 [2]: 7.4 µM
selectivity ratio [3]: > 14

SMILES: S=C(Nc1ccc(Cl)cc1)OCCc1ccccc1
CC50 [1]: > 100 µM
EC50 [2]: 0.5 µM
selectivity ratio [3]: > 200

SMILES: Fc1cccc(F)c1NC(=S)OCCc1ccccn1
CC50 [1]: > 100 µM
EC50 [2]: 38 µM
selectivity ratio [3]: > 2.6

SMILES: S=C(Nc1ccc(Br)cc1)OCCc1ccccn1
CC50 [1]: 37 µM
EC50 [2]: 0.2 µM
selectivity ratio [3]: 185
EC50 [4]: 20 µM
Activity [5]: inactive

SMILES: S=C(Nc1ccc(Cl)c(Cl)c1)OCCc1ccccn1
CC50 [1]: 40 µM
EC50 [2]: 0.2 µM
selectivity ratio [3]: 200

SMILES: Cc1ccccc1NC(=S)OCCc1ccccn1
CC50 [1]: > 100 µM
EC50 [2]: 69 µM
selectivity ratio [3]: > 1.4

SMILES: Cc1ccc(NC(=S)OCCc2ccccn2)cc1Cl
CC50 [1]: 59 µM
EC50 [2]: 0.7 µM
selectivity ratio [3]: 84

SMILES: S=C(Nc1ccccc1)OCCc1cccs1
CC50 [1]: > 100 µM
EC50 [2]: 14 µM
selectivity ratio [3]: > 7.1

SMILES: S=C(Nc1cccc(Cl)c1)OCCc1ccccn1
CC50 [1]: 47 µM
EC50 [2]: 1.4 µM
selectivity ratio [3]: 34

SMILES: CC(C)c1ccc(NC(=S)OCCc2ccccn2)cc1
CC50 [1]: 45 µM
EC50 [2]: > 45 µM
selectivity ratio [3]: < 1

SMILES: S=C(Nc1ccc(Cl)cc1Cl)OCCc1ccccn1
CC50 [1]: > 100 µM
EC50 [2]: 2.9 µM
selectivity ratio [3]: > 34

SMILES: Fc1cc(F)cc(NC(=S)OCCc2ccccn2)c1
CC50 [1]: > 100 µM
EC50 [2]: 9 µM
selectivity ratio [3]: > 11

SMILES: N#Cc1ccc(NC(=S)OCCc2ccccn2)cc1
CC50 [1]: 45 µM
EC50 [2]: 0.2 µM
selectivity ratio [3]: 225

SMILES: O=[N+]([O-])c1ccc(NC(=S)OCCc2ccccc2)cc1
CC50 [1]: > 100 µM
EC50 [2]: 0.9 µM
selectivity ratio [3]: > 111

SMILES: FC(F)(F)c1ccc(NC(=S)OCCc2ccccn2)cc1
CC50 [1]: 50 µM
EC50 [2]: 13 µM
selectivity ratio [3]: 3.8

EC90 [6]: 0.015 µM
SMILES: S=C(NCCc1ccccn1)Nc1ccc(Br)cn1 [TROVIRDINE]
selectivity ratio [3]: 3000

SMILES: Fc1ccc(F)c(NC(=S)OCCc2ccccn2)c1
CC50 [1]: > 100 µM
EC50 [2]: 9 µM
selectivity ratio [3]: > 11

EC90 [6]: 0.8 µM
SMILES: O=[N+]([O-])c1ccc(NC(=S)OCCc2ccccn2)cc1
CC50 [1]: > 100 µM
EC50 [2]: 0.7 µM
selectivity ratio [3]: > 143

SMILES: O=C1Nc2ccc(Cl)cc2[C@@](C#CC2CC2)(C(F)(F)F)O1 [EFAVIRENZ]
EC50 [4]: 0.01 µM
EC50 [5]: 0.04 µM

SMILES: Cc1ccc(NC(=S)OCCc2ccccc2)cc1
CC50 [1]: > 100 µM
EC50 [2]: 4.3 µM
selectivity ratio [3]: > 23

SMILES: O=[N+]([O-])c1ccc(NC(=S)OCCc2ccncc2)cc1
CC50 [1]: > 100 µM
EC50 [2]: > 100 µM

SMILES: Cc1ccc(NC(=S)OCCc2ccccn2)cc1
CC50 [1]: 75 µM
EC50 [2]: 1.7 µM
selectivity ratio [3]: 44

SMILES: S=C(Nc1ccc(I)cc1)OCCc1ccccn1
CC50 [1]: 34 µM
EC50 [2]: 0.5 µM
selectivity ratio [3]: 68

SMILES: S=C(Nc1ccc(Cl)cc1)OCCc1ccccn1
CC50 [1]: 52 µM
EC50 [2]: 0.1 µM
selectivity ratio [3]: 520

SMILES: CCc1ccc(NC(=S)OCCc2ccccn2)cc1
CC50 [1]: 44 µM
EC50 [2]: 10 µM
selectivity ratio [3]: 4.4

SMILES: Cc1ccc(NC(=S)OCCc2ccncc2)cc1
CC50 [1]: > 100 µM
EC50 [2]: 63 µM
selectivity ratio [3]: > 1.6

SMILES: O=[N+]([O-])c1cc(NC(=S)OCCc2ccccn2)ccc1Cl
CC50 [1]: 41 µM
EC50 [2]: 0.1 µM
selectivity ratio [3]: 410

SMILES: O=[N+]([O-])c1cccc(NC(=S)OCCc2ccccn2)c1
CC50 [1]: 100 µM
EC50 [2]: 1.6 µM
selectivity ratio [3]: 63
EC50 [4]: 87 µM
EC50 [5]: 91 µM

SMILES: COc1ccc(NC(=S)OCCc2ccncc2)cc1
CC50 [1]: 59 µM
EC50 [2]: > 59 µM
selectivity ratio [3]: < 1

SMILES: S=C(Nc1ccccc1Cl)OCCc1ccccn1
CC50 [1]: > 100 µM
EC50 [2]: 43 µM
selectivity ratio [3]: > 2.3

SMILES: COc1ccc(NC(=S)OCCc2ccccn2)cc1
CC50 [1]: 48 µM
EC50 [2]: 5.6 µM
selectivity ratio [3]: 8.6

SMILES: S=C(Nc1ccc(Cl)cc1)OCCc1ccncc1
CC50 [1]: 70 µM
EC50 [2]: > 70 µM
selectivity ratio [3]: < 1

SMILES: Fc1cccc(NC(=S)OCCc2ccccn2)c1
CC50 [1]: ≥ 100 µM
EC50 [2]: 1.1 µM
selectivity ratio [3]: ≥ 91

SMILES: CN(C)c1ccc(NC(=S)OCCc2ccccn2)cc1
CC50 [1]: 60 µM
EC50 [2]: > 60 µM
selectivity ratio [3]: < 1

SMILES: COc1ccc(NC(=S)OCCc2ccccc2)cc1
EC50 [2]: 17 µM
selectivity ratio [3]: 2.1

SMILES: S=C(Nc1ccccc1)OCCc1ccccc1
EC50 [2]: 6 µM
selectivity ratio [3]: 17

SMILES: Cc1cccc(NC(=S)OCCc2ccccn2)c1
CC50 [1]: > 100 µM
EC50 [2]: 7.7 µM
selectivity ratio [3]: > 13
